From ChEMBL document CHEMBL4732032, “Discovery of novel JAK2 and EGFR inhibitors from a series of thiazole-based chalcone derivatives” (RSC Med Chem, 2021)

Legend:
A549 = assay: Cytotoxicity against human A549 cells expressing EGFR assessed as reduction in cell viability incubated for 72 hrs by MTT assay; type: functional, cell-based; conditions: A549, 72 h
A-431 = assay: Cytotoxicity against human A-431 cells expressing EGFR assessed as reduction in cell viability incubated for 72 hrs by MTT assay; type: functional, cell-based; conditions: A-431, 72 h
Vero = assay: Cytotoxicity against African green monkey Vero cells assessed as reduction in cell viability incubated for 72 hrs by MTT assay; conditions: Chlorocebus sabaeus
[1] = Antiproliferative activity against human HMC 1.1 cells harboring KIT V560G mutant assessed as inhibition of cell proliferation measured after 72 hrs by MTS assay; type: functional, cell-based; conditions: HMC-1.1, 72 h
[2] = target: T1, Epidermal growth factor receptor (Homo sapiens, UniProt P00533); assay: Inhibition of EGFR (unknown origin)
T1 sequence (P00533 whole entry): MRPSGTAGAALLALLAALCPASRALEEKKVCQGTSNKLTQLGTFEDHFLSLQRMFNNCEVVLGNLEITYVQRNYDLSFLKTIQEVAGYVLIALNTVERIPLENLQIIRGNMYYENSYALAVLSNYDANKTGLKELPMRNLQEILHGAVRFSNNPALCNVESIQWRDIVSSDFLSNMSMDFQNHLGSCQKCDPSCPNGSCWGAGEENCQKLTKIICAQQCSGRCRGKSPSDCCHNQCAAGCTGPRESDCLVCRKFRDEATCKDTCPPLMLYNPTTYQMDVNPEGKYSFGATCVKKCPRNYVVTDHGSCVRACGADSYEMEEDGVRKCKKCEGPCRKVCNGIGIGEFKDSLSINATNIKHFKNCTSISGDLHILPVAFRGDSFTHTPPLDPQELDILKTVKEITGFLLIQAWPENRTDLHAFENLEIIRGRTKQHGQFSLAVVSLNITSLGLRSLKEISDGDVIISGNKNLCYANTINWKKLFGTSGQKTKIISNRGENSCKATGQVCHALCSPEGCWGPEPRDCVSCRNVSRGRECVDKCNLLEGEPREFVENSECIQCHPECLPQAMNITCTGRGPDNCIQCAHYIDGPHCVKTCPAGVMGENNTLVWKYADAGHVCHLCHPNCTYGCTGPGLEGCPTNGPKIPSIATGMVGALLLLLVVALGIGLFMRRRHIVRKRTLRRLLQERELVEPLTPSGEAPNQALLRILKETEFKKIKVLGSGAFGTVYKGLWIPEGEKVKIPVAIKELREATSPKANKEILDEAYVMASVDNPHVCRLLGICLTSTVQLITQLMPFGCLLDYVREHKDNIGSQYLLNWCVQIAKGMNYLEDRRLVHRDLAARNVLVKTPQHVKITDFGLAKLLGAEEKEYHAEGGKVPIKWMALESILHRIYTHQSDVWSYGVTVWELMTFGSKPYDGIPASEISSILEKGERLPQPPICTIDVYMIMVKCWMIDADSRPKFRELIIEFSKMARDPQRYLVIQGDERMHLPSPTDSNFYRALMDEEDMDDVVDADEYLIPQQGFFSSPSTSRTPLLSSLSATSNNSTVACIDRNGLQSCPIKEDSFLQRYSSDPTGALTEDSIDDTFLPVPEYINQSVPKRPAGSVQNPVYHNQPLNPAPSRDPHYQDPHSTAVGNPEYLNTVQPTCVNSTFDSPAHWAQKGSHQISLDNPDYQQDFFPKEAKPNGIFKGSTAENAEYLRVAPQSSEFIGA
Outline: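 ADP-Glo luminescent kinase assay in 40 mM Tris–HCl pH 7.5, 20 mM MgCl2, 0.1 mg/mL BSA. EGFR added at 1.25 ng/μL with inhibitor, then a mix of 5 μM ATP and 2.5 μM poly(Glu-Tyr); reaction run 1 h at room temperature. ADP-Glo reagent added for 40 min, then detection reagent for 30 min. Run in triplicate; % inhibition calculated against a no-inhibitor control.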

TF-1 = assay: Cytotoxicity against human TF-1 cells expressing JAK2 assessed as reduction in cell viability incubated for 72 hrs by presto blue reagent assay; type: functional, cell-based; conditions: TF-1, 72 h
HEL 92.1.7 = assay: Cytotoxicity against human HEL 92.1.7 cells expressing JAK2 assessed as reduction in cell viability incubated for 72 hrs by presto blue reagent assay; type: functional, cell-based; conditions: HEL 92.1.7, 72 h
[3] = target: Tyrosine-protein kinase JAK2 (Homo sapiens, UniProt O60674); assay: Inhibition of recombinant human JAK2 JH1 domain expressed in baculovirus infected insect cells using poly-Glu-Tyr (51 to 68 residues) as substrate incubated for 1 hr in presence of ATP by ADP-Glo assay
Sequence of Tyrosine-protein kinase JAK2 (O60674 whole entry, the tested form may be a part): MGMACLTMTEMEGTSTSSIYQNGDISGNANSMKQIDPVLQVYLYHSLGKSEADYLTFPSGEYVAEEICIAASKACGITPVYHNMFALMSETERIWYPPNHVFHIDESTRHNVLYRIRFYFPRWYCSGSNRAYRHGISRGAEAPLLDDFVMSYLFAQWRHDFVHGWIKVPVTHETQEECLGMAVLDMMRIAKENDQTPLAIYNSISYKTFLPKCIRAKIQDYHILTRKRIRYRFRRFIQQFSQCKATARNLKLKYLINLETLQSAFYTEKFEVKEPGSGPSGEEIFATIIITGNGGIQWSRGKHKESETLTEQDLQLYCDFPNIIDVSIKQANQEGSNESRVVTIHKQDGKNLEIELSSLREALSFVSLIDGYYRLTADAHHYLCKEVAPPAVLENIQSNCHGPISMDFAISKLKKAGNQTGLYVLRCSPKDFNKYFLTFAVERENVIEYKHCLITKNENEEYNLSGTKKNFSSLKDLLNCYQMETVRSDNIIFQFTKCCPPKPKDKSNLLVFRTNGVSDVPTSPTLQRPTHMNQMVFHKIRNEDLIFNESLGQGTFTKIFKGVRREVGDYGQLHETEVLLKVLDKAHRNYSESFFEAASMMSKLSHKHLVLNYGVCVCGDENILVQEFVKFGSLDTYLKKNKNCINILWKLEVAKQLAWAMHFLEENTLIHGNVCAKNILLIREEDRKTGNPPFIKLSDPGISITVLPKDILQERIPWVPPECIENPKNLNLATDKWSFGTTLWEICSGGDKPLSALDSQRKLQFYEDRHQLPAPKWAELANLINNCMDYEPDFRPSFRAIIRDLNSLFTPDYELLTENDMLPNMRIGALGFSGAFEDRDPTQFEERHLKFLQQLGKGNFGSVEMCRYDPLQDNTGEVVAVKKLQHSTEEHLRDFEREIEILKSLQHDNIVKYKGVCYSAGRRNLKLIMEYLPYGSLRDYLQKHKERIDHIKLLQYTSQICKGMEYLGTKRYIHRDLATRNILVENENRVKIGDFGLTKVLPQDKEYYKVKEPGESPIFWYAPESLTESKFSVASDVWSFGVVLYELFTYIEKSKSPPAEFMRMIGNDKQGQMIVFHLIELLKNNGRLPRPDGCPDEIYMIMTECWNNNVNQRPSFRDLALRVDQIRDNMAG

[4] = target: T1, Epidermal growth factor receptor; assay: Inhibition of human EGFR TK domain expressed in Escherichia coli BL21 (DE3) pLysS using poly-Glu-Tyr (51 to 68 residues) as substrate incubated for 1 hr by ADP-Glo assay
[5] = Potency index, ratio of ruxolitinib IC50 to test compound IC50 for human HEL 92.1.7 cells expressing JAK2 assessed as reduction in cell viability incubated for 72 hrs by presto blue reagent assay; type: functional
[6] = Potency index, ratio of erlotinib IC50 to test compound IC50 human A549 cells expressing EGFR assessed as reduction in cell viability incubated for 72 hrs by MTT assay; type: functional

SMILES | IC50 (A549) | IC50 (A-431) | IC50 (Vero) | IC50 (TF-1) | IC50 (HEL 92.1.7) | IC50 [3] | IC50 [4] | Ratio IC50 [5] | further results
CNc1nc(C)c(C(=O)/C=C/c2cccs2)s1 | 62.1 µM | 28.5 µM | > 100 µM | – | – | – | – | – | –
Cc1cn(-c2cc(NC(=O)c3ccc(Nc4nc(-c5cccnc5)cs4)c(C)c3)cc(C(F)(F)F)c2)cn1 | – | – | – | – | – | – | – | – | IC50 [1]: 138 nM
O=C(Cc1csc2nc3ccccc3n12)Nc1ccccc1O | – | – | – | – | – | – | – | – | IC50 [2]: 55 nM
CNc1nc(C)c(C(=O)/C=C/c2nccs2)s1 | – | – | > 100 µM | 30.2 µM | 6.89 µM | 20.3 nM | 256 nM | 2 | –
CNc1nc(C)c(C(=O)/C=C/c2ccc(O)cc2)s1 | 16.3 µM | 8.04 µM | > 100 µM | – | – | 33.9 nM | 33.7 nM | – | Ratio IC50 [6]: 2
CNc1nc(C)c(C(=O)/C=C/c2ccsc2)s1 | – | – | – | 32 µM | 9.96 µM | 17.6 nM | 144 nM | 2 | –
